According to ChEMBL document CHEMBL4382253, “Isolation and Characterization of Anaephenes A-C, Alkylphenols from a Filamentous Cyanobacterium ( Hormoscilla sp., Oscillatoriales)” (J Nat Prod, 2018):
In brackets after ≈: the same amount, converted by molar mass.

Tests used:
Bacillus cereus = assay: Antibacterial activity against Bacillus cereus ATCC 10987 NRS 248 measured after overnight incubation; type: functional
Procedure, shortened: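 B. cereus grown overnight in LB broth at 30 °C, diluted 10^6-fold in fresh medium. 2-fold serial broth microdilution in 96-well plates starting at 100 μM, DMSO or water as negative control. Triplicates. MIC is the lowest concentration with no visible turbidity.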

Staphylococcus aureus = assay: Antibacterial activity against Staphylococcus aureus ATCC 25923 Seattle 1945 measured after overnight incubation; type: functional
Procedure, shortened: (§1)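 Strain precultured overnight in LB broth at 37 °C, then diluted 10^6-fold in fresh medium. 2-fold serial broth microdilution in 96-well plates from 100 μM top concentration, DMSO or water negative control. Triplicate wells. MIC taken as the lowest concentration showing no turbidity.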

Pseudomonas aeruginosa = assay: Antibacterial activity against Pseudomonas aeruginosa PAO1 ATCC BAA-47 measured after overnight incubation; type: functional; procedure, shortened: as §1
[1] = test system: Mycobacterium tuberculosis; assay: Antibacterial activity against Mycobacterium tuberculosis H37Ra ATCC 25177 measured after 1 week; type: functional; conditions: H37Ra ATCC 25177, 168 h
Procedure, shortened: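 M. tuberculosis H37Ra grown two weeks in Middlebrook 7H9, diluted to OD600 0.01; broth microdilution in 96-well plates, compounds given at 2-fold final concentration in first column then serially diluted 2-fold; DMSO or H2O negative control, streptomycin positive control; triplicates; incubated one week at 37 °C.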

Saccharomyces cerevisiae = assay: Antifungal activity against Saccharomyces cerevisiae BY4741 measured after overnight incubation by spectrometric method; type: functional
Procedure, shortened: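 Yeast grown overnight in YPD at 30 °C. Cell density set by A660, final 10 × 10^5 cells/mL. 2-fold serial dilution in YPD from 100 μM, DMSO negative control, nystatin positive control starting at 25 μM. Triplicates, overnight incubation.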

HCT-116 = assay: Cytotoxicity against human HCT116 cells after 48 hrs by MTT assay; type: functional, cell-based; conditions: HCT-116, 48 h
Procedure, shortened: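 Cells kept in DMEM with 10% FBS and 1% antibiotic-antimycotic at 37 °C, 5% CO2. Seeded at 10,000 cells/well, treated after 24 h with a range of concentrations or DMSO. Viability read by MTT after 48 h.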

CCC/C=C/C=C/CCc1cccc(O)c1
MIC (Bacillus cereus): 22 µg/mL (≈ 102 µM) | MIC (Staphylococcus aureus): 22 µg/mL (≈ 102 µM) | MIC (Pseudomonas aeruginosa): > 22 µg/mL | MIC [1]: > 22 µg/mL | MIC (Saccharomyces cerevisiae): > 22 µg/mL | IC50 (HCT-116): > 100 µM

O=C(N[C@H](CO)[C@H](O)c1ccc([N+](=O)[O-])cc1)C(Cl)Cl [CHLORAMPHENICOL]
MIC (Staphylococcus aureus): 4 µg/mL (≈ 12.4 µM)

CN[C@@H]1[C@H](O[C@H]2[C@H](O[C@H]3[C@H](O)[C@@H](O)[C@H](N=C(N)N)[C@@H](O)[C@@H]3N=C(N)N)O[C@@H](C)[C@]2(O)C=O)O[C@@H](CO)[C@H](O)[C@H]1O [STREPTOMYCIN]
MIC (Pseudomonas aeruginosa): 6.2 µg/mL (≈ 10.7 µM) | MIC [1]: 3.1 µg/mL (≈ 5.33 µM)

CCC/C=C/CCCCc1cccc(O)c1
MIC (Bacillus cereus): 11 µg/mL (≈ 50.4 µM) | MIC (Staphylococcus aureus): 22 µg/mL (≈ 101 µM) | MIC (Pseudomonas aeruginosa): > 22 µg/mL | MIC [1]: > 22 µg/mL | MIC (Saccharomyces cerevisiae): > 22 µg/mL | IC50 (HCT-116): 26 µM

C#CCCC/C=C/CCCCc1cccc(O)c1
MIC (Bacillus cereus): 6.1 µg/mL (≈ 25.2 µM) | MIC (Staphylococcus aureus): 6.1 µg/mL (≈ 25.2 µM) | MIC (Pseudomonas aeruginosa): > 24 µg/mL | MIC [1]: > 24 µg/mL | MIC (Saccharomyces cerevisiae): > 24 µg/mL | IC50 (HCT-116): 71 µM

NYSTATIN
MIC (Saccharomyces cerevisiae): 23 µg/mL

O=C(O)c1cn(C2CC2)c2cc(N3CCNCC3)c(F)cc2c1=O [CIPROFLOXACIN]
MIC (Bacillus cereus): 0.03 µg/mL (≈ 0.0905 µM)
